What was measured:
Assay type in all cases: cell-based
[1] = biological target: T1, Multidrug resistance-associated protein 1 (Homo sapiens, UniProt P33527); experiment: Inhibition of MRP1 in human 2008/MRP1 cells assessed as potentiation of doxorubicin-induced cytotoxicity by measuring cell survival at 1 uM after 5 days by MTS assay relative to control; conditions: 120 h
Method in brief: (§1)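 2008/MRP1 cells (retroviral human MRP1 transfectant; RPMI 1640, 10% FBS) at 4,000 per well, with 100 nM doxorubicin plus crude, unpurified click products in DMSO: 2 µM in the primary screen, 1 µM in the secondary. Incubated 5 days at 37 °C. MTS/PMS added for 2 h at 37 °C, absorbance read at 490 nm. % survival is relative to wells without DOX or product. Run in triplicate, at least three experiments.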

[2] = Cytotoxicity against human 2008/MRP1 cells assessed as cell survival at 2 uM after 5 days by MTS assay relative to control; conditions: read-out: Survival
[3] = biological target: T1, Multidrug resistance-associated protein 1; experiment: Inhibition of MRP1 in human 2008/MRP1 cells assessed as potentiation of doxorubicin-induced cytotoxicity by measuring cell survival at 2 uM after 5 days by MTS assay relative to control; conditions: 120 h; method in brief: as §1
[4] = system: L929; experiment: Cytotoxicity against mouse L929 cells assessed as reduction in cell survival after 5 days by MTS assay; conditions: L929, 120 h
[5] = species: Homo sapiens; experiment: Inhibition of P-gp in human LCC6MDR cells assessed as potentiation of paclitaxel-induced cytotoxicity by measuring fold reduction in paclitaxel IC50 at 1 uM after 5 days by MTS assay relative to paclitaxel alone

T1 sequence (P33527 whole entry): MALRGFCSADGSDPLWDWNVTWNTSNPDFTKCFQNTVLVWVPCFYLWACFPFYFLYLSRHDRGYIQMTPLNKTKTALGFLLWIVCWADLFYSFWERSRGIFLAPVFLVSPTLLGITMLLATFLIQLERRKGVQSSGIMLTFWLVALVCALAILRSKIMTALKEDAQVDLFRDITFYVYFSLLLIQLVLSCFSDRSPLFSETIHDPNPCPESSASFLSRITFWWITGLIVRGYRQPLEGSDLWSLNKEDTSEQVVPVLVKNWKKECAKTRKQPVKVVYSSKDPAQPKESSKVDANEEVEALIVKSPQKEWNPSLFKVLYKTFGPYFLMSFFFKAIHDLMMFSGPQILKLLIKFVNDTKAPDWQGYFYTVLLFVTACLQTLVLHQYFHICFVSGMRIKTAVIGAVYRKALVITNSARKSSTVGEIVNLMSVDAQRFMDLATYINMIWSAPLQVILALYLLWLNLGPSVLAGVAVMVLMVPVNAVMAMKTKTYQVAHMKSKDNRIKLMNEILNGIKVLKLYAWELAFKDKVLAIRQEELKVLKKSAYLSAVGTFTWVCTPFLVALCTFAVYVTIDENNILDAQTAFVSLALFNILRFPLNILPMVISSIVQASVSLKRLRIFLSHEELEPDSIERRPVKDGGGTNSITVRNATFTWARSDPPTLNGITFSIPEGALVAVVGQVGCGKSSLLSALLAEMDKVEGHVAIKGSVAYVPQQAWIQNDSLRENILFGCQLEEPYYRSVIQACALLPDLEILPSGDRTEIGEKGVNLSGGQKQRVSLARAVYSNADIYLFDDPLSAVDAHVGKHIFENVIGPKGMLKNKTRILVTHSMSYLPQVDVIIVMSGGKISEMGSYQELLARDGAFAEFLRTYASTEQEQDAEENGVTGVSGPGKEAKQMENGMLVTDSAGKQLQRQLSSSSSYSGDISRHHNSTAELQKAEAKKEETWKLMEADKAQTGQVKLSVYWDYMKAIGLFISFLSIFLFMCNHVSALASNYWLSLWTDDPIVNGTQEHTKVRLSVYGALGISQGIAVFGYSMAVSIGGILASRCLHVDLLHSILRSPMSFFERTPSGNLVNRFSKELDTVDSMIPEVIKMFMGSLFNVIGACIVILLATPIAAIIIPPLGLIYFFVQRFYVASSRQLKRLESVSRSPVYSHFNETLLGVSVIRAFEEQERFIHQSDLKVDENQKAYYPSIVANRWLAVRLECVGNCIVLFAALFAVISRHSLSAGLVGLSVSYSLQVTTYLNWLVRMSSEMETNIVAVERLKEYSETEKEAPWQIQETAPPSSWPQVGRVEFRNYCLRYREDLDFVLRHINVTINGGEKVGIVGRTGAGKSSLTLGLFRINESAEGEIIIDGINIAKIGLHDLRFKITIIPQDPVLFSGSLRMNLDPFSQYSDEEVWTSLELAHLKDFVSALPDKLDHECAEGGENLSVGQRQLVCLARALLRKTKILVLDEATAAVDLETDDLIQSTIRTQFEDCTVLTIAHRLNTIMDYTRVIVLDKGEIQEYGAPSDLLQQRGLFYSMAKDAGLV

| SMILES | Survival [1] [%] | viability at 120 h, 2 µM [2] [%] | Survival [3] [%] | IC50 [4] [µM] | Ratio IC50 [5] |
| --- | --- | --- | --- | --- | --- |
| O=C(/C=C/c1ccc(OCCCCc2cn(CCOCCOc3ccc(-c4cc(=O)c5ccccc5o4)cc3)nn2)cc1)c1ccccc1O | 56 | 83 | 39 |  |  |
| O=c1cc(-c2ccccc2)oc2cc(OCCOCCn3cc(CN(CCOc4ccc5c(=O)cc(-c6ccccc6)oc5c4)Cc4ccccc4)nn3)ccc12 | 54 | 80 | 46 |  |  |
| O=c1cc(-c2ccc(OCCCc3cn(CCOCCOCCOc4ccc(-c5oc6ccccc6c(=O)c5OCc5ccccc5)cc4)nn3)cc2)oc2ccccc12 | 62 | 39 | 45 |  |  |
| O=C1c2ccccc2C(=O)N1CCc1cn(CCOCCOCCOc2ccc(-c3cc(=O)c4cc(F)ccc4o3)cc2)nn1 |  | 10 | 28 |  |  |
| O=C1c2ccccc2C(=O)N1CCc1cn(CCOCCOc2ccc(-c3cc(=O)c4cc(F)ccc4o3)cc2)nn1 |  | 14 | 39 |  |  |
| CN(C)C(=O)CCSC(SCCC(=O)O)c1cccc(/C=C/c2ccc3ccc(Cl)cc3n2)c1 (stereo unspecified) [MK-571] |  |  |  | > 100 |  |
| O=C1c2ccccc2C(=O)N1CCc1cn(CCOCCOCCOc2ccc3c(=O)cc(-c4ccccc4)oc3c2)nn1 |  | 23 | 41 |  |  |
| COc1cccc(COc2c(-c3ccc(OCCCCc4cn(CCOCCOCCOc5ccc(-c6oc7ccccc7c(=O)c6OCc6ccccc6)cc5)nn4)cc3)oc3ccccc3c2=O)c1 |  | 53 | 33 |  |  |
| O=c1cc(-c2ccc(OCCCc3cn(CCOCCOc4cccc(-c5oc6ccccc6c(=O)c5OCc5ccccc5)c4)nn3)cc2)oc2cc(F)ccc12 | 55 | 99 | 45 |  |  |
| O=c1cc(-c2ccc(OCCCc3cn(CCOCCOCCOc4ccc5c(=O)cc(-c6ccccc6)oc5c4)nn3)cc2)oc2ccccc12 | 54 | 49 | 42 |  |  |
| O=c1cc(-c2ccc(OCCCc3cn(CCOCCOc4ccc(-c5cc(=O)c6cc(F)ccc6o5)cc4)nn3)cc2)oc2ccccc12 |  | 43 | 39 |  |  |
| O=C(/C=C/c1ccc(OCCCCc2cn(CCOCCOc3ccc(-c4cc(=O)c5ccccc5o4)cc3)nn2)cc1)c1ccc(F)cc1O | 66 | 90 | 42 |  |  |
| CCc1ccc(O)c(C(=O)/C=C/c2ccc(OCCCCc3cn(CCOCCOc4ccc(-c5cc(=O)c6ccccc6o5)cc4)nn3)cc2)c1 | 66 | 95 | 40 |  |  |
| O=c1cc(-c2ccc(OCCOCCn3cc(CCCOc4ccc(-c5cc(=O)c6ccc(F)cc6o5)cc4)nn3)cc2)oc2ccccc12 | 29 | 91 | 21 | > 100 | 63.5 |
| O=C1c2ccccc2C(=O)N1CCc1cn(CCOc2cccc3c(=O)cc(-c4ccccc4)oc23)nn1 |  | 11 | 37 |  |  |
| O=c1cc(-c2ccc(OCCOCCOCCn3cc(CN(CCOc4ccc5c(=O)cc(-c6ccccc6)oc5c4)Cc4ccccc4)nn3)cc2)oc2ccccc12 | 48 to 63 | 74 | 45 | > 100 | 31.7 |
| COc1cccc(COc2c(-c3ccc(OCCCCc4cn(CCOCCOCCOc5ccc(-c6cc(=O)c7cc(C)ccc7o6)cc5)nn4)cc3)oc3ccccc3c2=O)c1 |  | 50 | 46 |  |  |
| Cc1ccc2oc(-c3ccc(OCCCCc4cn(CCOCCOCCOc5ccc(-c6cc(=O)c7ccccc7o6)cc5)nn4)cc3)cc(=O)c2c1 |  | 68 | 39 |  |  |
| COc1cccc(COc2c(-c3ccc(OCCOCCn4cc(COCCOc5ccc6c(=O)cc(-c7ccccc7)oc6c5)nn4)cc3)oc3ccccc3c2=O)c1 | 71 | 88 | 47 |  |  |
| Cc1ccc2oc(-c3ccc(OCCCCc4cn(CCOCCOCCOc5ccc6c(=O)cc(-c7ccccc7)oc6c5)nn4)cc3)cc(=O)c2c1 | 65 | 89 | 33 |  |  |
| O=c1cc(-c2ccccc2)oc2cc(OCCOCCOCCn3cc(CCCOc4ccc(-c5cc(=O)c6cc(F)ccc6o5)cc4)nn3)ccc12 |  | 105 | 40 |  |  |
| O=c1cc(-c2ccccc2)oc2cc(OCCCCc3cn(CCOCCOCCOc4ccc(-c5cc(=O)c6cc(F)ccc6o5)cc4)nn3)ccc12 | 59 | 92 | 47 |  |  |
| O=C1c2ccccc2C(=O)N1CCc1cn(CCOCCOc2ccc(-c3cc(=O)c4ccccc4o3)cc2)nn1 |  | 18 | 37 |  |  |
| O=c1cc(-c2ccc(OCCOCCOCCn3cc(CN(Cc4ccccc4)Cc4cn(CCOCCOCCOc5ccc(-c6cc(=O)c7ccccc7o6)cc5)nn4)nn3)cc2)oc2ccccc12 |  | 49 | 29 |  |  |
| O=c1cc(-c2ccc(OCCOCCn3cc(CN(Cc4ccccc4)Cc4cn(CCOCCOc5ccc(-c6cc(=O)c7ccccc7o6)cc5)nn4)nn3)cc2)oc2ccccc12 | 79 | 92 | 49 |  |  |
